Laboratory results as given in ChEMBL document CHEMBL3232764, “Influence of the adamantyl moiety on the activity of biphenylacrylohydroxamic acid-based HDAC inhibitors” (Eur J Med Chem, 2014).
pIC50: −log10 of the molar value.

How the values were obtained:
Histone deacetylase 9 = Histone deacetylase 9 (Homo sapiens, UniProt Q9UKV0); experiment: Inhibition of human HDAC9 using fluorogenic tetrapeptide RHKKAc as substrate
Histone deacetylase 1 = Histone deacetylase 1 (Homo sapiens, UniProt Q13547); experiment: Inhibition of human HDAC1 using fluorogenic tetrapeptide RHKKAc as substrate
Sequence of Histone deacetylase 1 (Q13547 whole entry): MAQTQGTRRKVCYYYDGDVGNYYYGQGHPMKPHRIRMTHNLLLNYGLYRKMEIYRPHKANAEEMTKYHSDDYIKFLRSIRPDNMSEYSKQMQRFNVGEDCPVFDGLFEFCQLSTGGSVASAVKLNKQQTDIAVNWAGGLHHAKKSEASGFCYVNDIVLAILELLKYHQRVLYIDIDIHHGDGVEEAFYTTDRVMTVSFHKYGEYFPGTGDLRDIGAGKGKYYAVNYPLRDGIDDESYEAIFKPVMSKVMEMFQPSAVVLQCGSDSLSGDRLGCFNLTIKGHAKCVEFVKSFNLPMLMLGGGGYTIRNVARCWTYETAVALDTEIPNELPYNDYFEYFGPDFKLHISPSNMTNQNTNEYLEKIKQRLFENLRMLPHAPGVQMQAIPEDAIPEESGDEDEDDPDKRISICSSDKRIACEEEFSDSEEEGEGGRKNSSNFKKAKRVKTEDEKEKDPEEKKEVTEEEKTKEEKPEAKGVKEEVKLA

[1] = molecular target: T1, Polyamine deacetylase HDAC10 (Homo sapiens, UniProt Q969S8); experiment: Inhibition of human HDAC10 using fluorogenic tetrapeptide RHKKAc as substrate
T1 sequence (Q969S8 whole entry): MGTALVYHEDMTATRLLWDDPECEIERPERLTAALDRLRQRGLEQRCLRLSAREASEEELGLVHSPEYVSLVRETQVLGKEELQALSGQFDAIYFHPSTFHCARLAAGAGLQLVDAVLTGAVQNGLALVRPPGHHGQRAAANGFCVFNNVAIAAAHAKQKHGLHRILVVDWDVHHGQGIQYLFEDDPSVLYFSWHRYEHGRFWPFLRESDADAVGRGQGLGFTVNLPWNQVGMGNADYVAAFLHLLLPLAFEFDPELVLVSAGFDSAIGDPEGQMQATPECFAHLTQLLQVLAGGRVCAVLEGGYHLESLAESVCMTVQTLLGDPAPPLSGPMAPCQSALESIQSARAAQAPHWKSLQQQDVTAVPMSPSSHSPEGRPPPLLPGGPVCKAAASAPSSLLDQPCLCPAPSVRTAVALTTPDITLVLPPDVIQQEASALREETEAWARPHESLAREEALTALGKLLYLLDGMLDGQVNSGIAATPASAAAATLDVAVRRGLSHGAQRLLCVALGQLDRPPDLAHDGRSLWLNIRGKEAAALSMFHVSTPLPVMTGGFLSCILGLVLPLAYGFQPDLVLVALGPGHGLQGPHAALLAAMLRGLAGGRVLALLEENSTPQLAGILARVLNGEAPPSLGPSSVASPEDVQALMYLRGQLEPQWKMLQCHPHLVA

Histone deacetylase 3 = Histone deacetylase 3 (Homo sapiens, UniProt O15379)
Sequence of Histone deacetylase 3 (O15379 whole entry): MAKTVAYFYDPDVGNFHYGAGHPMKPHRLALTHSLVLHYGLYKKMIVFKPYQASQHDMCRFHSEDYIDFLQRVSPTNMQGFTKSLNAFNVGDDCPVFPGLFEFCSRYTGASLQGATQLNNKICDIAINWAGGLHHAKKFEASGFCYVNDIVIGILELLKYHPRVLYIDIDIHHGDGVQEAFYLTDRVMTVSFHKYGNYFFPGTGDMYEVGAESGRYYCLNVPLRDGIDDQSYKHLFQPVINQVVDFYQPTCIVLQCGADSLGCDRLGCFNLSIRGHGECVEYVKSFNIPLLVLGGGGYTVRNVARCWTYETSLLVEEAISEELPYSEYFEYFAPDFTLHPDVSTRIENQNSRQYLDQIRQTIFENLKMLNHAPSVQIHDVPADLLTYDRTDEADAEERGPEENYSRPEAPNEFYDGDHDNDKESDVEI

IGROV-1 = experiment: Induction of apoptosis in human IGROV1 cells at IC80 after 72 hrs by TUNEL and flow cytometry analysis (reference value: 4%); assay type: functional
HCT-116 = experiment: Antiproliferative activity against human HCT116 cells assessed as growth inhibition after 72 hrs; assay type: functional, cell-based; details: HCT-116, 72 h
In short: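 Log-phase cells seeded in duplicate in 6-well plates; drug added 24 h after seeding. Cells harvested 72 h after drug exposure and counted with a cell counter. IC50 = drug concentration giving 50% reduction in cell number versus untreated control.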

Histone deacetylase 8 = molecular target: T2, Histone deacetylase 8 (Homo sapiens, UniProt Q9BY41); experiment: Inhibition of human HDAC8 using fluorogenic tetrapeptide RHKKAc as substrate
T2 sequence (Q9BY41 whole entry): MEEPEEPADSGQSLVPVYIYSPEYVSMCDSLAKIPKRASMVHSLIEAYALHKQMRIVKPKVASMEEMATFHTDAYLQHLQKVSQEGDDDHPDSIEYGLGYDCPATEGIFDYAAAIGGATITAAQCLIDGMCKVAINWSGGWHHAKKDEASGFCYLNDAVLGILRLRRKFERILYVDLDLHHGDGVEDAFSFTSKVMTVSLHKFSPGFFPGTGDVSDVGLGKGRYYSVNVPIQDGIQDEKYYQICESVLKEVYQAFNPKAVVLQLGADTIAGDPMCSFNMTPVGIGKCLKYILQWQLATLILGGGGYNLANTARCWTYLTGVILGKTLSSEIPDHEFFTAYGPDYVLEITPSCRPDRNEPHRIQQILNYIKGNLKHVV

Histone deacetylase 11 = molecular target: T3, Histone deacetylase 11 (Homo sapiens, UniProt Q96DB2); experiment: Inhibition of human HDAC11 using fluorogenic tetrapeptide RHKKAc as substrate
T3 sequence (Q96DB2 whole entry): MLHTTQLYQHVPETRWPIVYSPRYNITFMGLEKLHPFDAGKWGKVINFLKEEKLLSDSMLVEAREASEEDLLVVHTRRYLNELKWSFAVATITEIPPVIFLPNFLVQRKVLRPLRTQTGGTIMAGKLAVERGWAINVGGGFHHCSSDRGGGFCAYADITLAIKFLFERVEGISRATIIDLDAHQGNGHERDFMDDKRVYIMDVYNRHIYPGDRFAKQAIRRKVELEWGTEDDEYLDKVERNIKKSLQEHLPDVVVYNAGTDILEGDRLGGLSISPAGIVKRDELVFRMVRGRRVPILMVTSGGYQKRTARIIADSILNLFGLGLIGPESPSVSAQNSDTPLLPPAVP

Histone deacetylase 5 = Histone deacetylase 5 (Homo sapiens, UniProt Q9UQL6); experiment: Inhibition of human HDAC5 using fluorogenic tetrapeptide RHKKAc as substrate
Sequence of Histone deacetylase 5 (Q9UQL6 whole entry): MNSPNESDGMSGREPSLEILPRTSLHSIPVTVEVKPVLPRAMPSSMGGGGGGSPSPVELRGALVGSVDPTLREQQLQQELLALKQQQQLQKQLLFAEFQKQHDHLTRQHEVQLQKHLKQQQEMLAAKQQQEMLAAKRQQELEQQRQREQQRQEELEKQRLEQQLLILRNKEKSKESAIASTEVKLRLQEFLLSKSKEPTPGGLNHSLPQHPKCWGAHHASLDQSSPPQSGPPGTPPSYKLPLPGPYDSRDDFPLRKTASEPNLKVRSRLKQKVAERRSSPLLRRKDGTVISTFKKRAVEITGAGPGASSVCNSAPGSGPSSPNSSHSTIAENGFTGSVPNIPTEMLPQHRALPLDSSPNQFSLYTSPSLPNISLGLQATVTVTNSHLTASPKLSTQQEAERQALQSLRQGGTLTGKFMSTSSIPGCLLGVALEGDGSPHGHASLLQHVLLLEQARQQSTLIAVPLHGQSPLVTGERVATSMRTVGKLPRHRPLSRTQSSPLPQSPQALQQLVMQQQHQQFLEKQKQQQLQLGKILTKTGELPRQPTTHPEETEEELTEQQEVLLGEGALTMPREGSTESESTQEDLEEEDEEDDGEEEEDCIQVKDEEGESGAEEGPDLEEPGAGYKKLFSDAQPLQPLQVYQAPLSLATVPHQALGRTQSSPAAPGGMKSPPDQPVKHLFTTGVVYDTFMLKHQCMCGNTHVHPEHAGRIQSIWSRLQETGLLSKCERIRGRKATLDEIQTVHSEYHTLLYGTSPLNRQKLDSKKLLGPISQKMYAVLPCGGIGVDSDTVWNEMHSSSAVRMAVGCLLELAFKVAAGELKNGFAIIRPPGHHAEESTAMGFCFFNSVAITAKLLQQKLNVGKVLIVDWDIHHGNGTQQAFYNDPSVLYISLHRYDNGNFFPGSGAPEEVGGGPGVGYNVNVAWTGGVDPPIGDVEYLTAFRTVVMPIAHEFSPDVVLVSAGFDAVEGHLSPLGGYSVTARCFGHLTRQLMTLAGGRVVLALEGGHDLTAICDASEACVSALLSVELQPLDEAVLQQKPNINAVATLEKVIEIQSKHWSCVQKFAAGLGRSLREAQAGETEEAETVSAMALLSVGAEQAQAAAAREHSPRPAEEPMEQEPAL

Histone deacetylase 4 = Histone deacetylase 4 (Homo sapiens, UniProt P56524); experiment: Inhibition of human HDAC4 using fluorogenic tetrapeptide RHKKAc as substrate
Sequence of Histone deacetylase 4 (P56524 whole entry): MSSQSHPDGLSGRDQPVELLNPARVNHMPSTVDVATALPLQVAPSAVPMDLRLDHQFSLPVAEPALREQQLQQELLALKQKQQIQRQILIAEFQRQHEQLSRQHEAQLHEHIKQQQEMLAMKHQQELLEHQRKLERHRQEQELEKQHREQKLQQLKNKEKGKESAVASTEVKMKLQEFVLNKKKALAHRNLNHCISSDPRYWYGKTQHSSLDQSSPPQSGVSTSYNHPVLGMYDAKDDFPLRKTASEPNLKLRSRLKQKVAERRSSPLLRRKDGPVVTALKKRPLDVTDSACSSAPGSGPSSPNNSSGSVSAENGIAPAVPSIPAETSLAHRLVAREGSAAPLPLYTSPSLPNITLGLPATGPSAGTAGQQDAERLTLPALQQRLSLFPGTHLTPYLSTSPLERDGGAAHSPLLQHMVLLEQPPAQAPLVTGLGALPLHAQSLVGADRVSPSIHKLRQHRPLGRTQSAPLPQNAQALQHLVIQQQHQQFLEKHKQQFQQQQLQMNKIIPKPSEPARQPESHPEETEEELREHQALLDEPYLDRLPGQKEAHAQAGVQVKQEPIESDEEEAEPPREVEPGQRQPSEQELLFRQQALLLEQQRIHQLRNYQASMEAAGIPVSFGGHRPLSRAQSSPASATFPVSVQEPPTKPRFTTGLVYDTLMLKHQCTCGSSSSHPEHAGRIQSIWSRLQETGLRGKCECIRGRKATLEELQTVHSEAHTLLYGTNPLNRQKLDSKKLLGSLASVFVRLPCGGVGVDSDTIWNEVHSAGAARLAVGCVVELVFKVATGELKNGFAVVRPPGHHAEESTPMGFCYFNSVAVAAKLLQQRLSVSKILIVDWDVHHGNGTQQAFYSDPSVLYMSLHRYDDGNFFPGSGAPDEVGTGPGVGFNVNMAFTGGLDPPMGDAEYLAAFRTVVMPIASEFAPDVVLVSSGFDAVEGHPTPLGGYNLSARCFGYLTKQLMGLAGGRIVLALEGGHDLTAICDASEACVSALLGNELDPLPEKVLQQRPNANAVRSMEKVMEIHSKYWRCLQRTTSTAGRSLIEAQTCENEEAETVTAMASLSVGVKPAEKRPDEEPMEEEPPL

Sequence of Histone deacetylase 9 (Q9UKV0 whole entry): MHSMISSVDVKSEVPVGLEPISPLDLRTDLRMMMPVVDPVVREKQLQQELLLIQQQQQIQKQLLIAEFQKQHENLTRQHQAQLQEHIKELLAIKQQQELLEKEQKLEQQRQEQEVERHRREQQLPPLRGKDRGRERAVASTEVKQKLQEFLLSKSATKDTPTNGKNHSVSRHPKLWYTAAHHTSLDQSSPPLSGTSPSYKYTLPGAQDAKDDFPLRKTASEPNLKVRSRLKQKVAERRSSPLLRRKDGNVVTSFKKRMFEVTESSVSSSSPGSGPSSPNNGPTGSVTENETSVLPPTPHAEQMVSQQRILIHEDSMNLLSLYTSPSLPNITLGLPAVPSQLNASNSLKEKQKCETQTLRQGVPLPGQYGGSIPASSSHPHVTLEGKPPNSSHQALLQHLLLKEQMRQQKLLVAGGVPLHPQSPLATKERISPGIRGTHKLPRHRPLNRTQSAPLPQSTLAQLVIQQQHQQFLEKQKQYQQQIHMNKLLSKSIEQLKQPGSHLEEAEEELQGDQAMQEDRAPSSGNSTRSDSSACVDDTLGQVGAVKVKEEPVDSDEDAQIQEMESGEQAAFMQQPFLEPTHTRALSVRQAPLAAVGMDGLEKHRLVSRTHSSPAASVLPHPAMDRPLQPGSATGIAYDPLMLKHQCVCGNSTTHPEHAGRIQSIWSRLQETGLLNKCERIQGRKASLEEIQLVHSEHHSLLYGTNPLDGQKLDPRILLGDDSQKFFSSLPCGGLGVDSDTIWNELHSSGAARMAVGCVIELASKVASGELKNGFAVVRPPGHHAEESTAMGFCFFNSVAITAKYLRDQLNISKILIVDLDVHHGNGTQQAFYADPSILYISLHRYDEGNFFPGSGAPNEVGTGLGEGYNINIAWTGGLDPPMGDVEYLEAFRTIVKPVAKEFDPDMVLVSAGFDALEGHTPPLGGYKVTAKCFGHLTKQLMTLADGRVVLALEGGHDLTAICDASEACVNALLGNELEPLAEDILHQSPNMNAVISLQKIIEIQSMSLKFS

pIC50 (Histone deacetylase 9) | pIC50 (Histone deacetylase 1) | pIC50 [1] | pIC50 (Histone deacetylase 3) | pIC50 (HCT-116) | pIC50 (Histone deacetylase 8) | pIC50 (Histone deacetylase 11) | pIC50 (Histone deacetylase 5) | pIC50 (Histone deacetylase 4) | SMILES | Activity (IGROV-1) [%]
< 4.00 | 4.22 | < 4.00 | < 4.00 | 5.74 | 4.51 | 4.42 | < 4.00 | < 4.00 | COc1ccc(-c2ccc(/C=C/C=C/C(=O)NO)cc2)cc1C12CC3CC(CC(C3)C1)C2 | 52
< 4.00 | < 4.00 | < 4.00 | < 4.00 | 5.62 | 5.81 | < 4.00 | < 4.00 | < 4.00 | COc1ccc(-c2ccc(/C=C/C=C/C(=O)NO)cc2)cc1 | 91
